From ChEMBL document CHEMBL3233000, “Cytotoxic ent-kaurane diterpenoids from Isodon wikstroemioides” (J Nat Prod, 2014)

Tests used:
Assay type in all cases: functional, cell-based
[1] = system: RAW264.7; experiment: Inhibition of nitric oxide production in LPS-stimulated mouse RAW264.7 cells after 18 hrs by griess reagent based plate reader analysis; conditions: RAW264.7, 18 h
How it was run: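 RAW264.7 macrophages seeded at 2 × 10^5 cells/well. Treated with serial dilutions (top concentration 25 μM), then stimulated with LPS 1 μg/mL for 18 h. Supernatant NO measured with Griess reagents, absorbance 550 nm. MG-132 was the positive control. Viability was checked in parallel by MTT (595 nm) to exclude cytotoxic interference.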

[2] = system: SW480; experiment: Cytotoxicity against human SW480 cells assessed as growth inhibition after 48 hrs by MTS assay; conditions: SW480, 48 h
How it was run: (§1)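 Cell lines from ATCC, grown in RPMI-1640 or DMEM with 10% FBS at 37 °C, 5% CO2. Cells seeded, incubated 12 h at 37 °C, then screened at 40 μM for 48 h with MTS read-out. Where growth inhibition reached 50%, retested at 0.064, 0.32, 1.6, 8 and 40 μM in triplicate. Cisplatin and paclitaxel were positive controls. IC50 by Reed and Muench method.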

[3] = system: HL-60; experiment: Cytotoxicity against human HL60 cells assessed as growth inhibition after 48 hrs by MTS assay; conditions: HL-60, 48 h; how it was run: as §1
[4] = system: SMMC-7721; experiment: Cytotoxicity against human SMMC7721 cells assessed as growth inhibition after 48 hrs by MTS assay; conditions: SMMC-7721, 48 h; how it was run: as §1
[5] = system: A549; experiment: Cytotoxicity against human A549 cells assessed as growth inhibition after 48 hrs by MTS assay; conditions: A549, 48 h; how it was run: as §1
[6] = system: MCF7; experiment: Cytotoxicity against human MCF7 cells assessed as growth inhibition after 48 hrs by MTS assay; conditions: MCF7, 48 h; how it was run: as §1

**Q.** `C=C1C(=O)[C@@]23CC[C@@H]4[C@@](C)(CO)CCC[C@@]4(C=O)[C@@H]2CC[C@@H]1[C@H]3O` was tested. Which IC50 [1] did it give?
**A.** 9900 nM

**Q.** And the IC50 [2]?
**A.** > 10000 nM

**Q.** And the IC50 [3]?
**A.** > 10000 nM

**Q.** What about the IC50 [4] of the same compound?
**A.** > 10000 nM

**Q.** What about the IC50 [5] of the same compound?
**A.** > 10000 nM

**Q.** And the IC50 [6]?
**A.** > 10000 nM

**Q.** What does the source list for `C=C1C(=O)[C@]23C[C@H]1CC[C@H]2[C@]1(CO)CCC[C@](C)(CO)[C@H]1C[C@H]3O`?
**A.** IC50 [1]: 2800 nM; IC50 [2]: 4000 nM; IC50 [3]: > 10000 nM; IC50 [4]: 7100 nM; IC50 [5]: > 10000 nM; IC50 [6]: 7300 nM

**Q.** `C=C1C(=O)[C@]23C[C@H]1C[C@H](OC(C)=O)[C@H]2[C@]1(C)[C@@H](OC(C)=O)C[C@H](O)C(C)(C)[C@H]1C(=O)[C@@H]3OC(C)=O` [ADENANTHIN] was tested. Which IC50 [1] did it give?
**A.** 3300 nM

**Q.** What about the IC50 [2] of the same compound?
**A.** 2000 nM

**Q.** And the IC50 [3]?
**A.** 3600 nM

**Q.** And the IC50 [4]?
**A.** 4000 nM

**Q.** And the IC50 [5]?
**A.** 3300 nM

**Q.** What about the IC50 [6] of the same compound?
**A.** 2800 nM

**Q.** What does the source list for `C=C1C(=O)[C@@]23[C@H](O)C[C@@H]4[C@@](C)(COC(C)=O)CCC[C@@]4(C)[C@@H]2C[C@H](O)[C@@H]1[C@H]3O` [ALBOPILOSIN A]?
**A.** IC50 [1]: 1900 nM; IC50 [2]: 900 nM; IC50 [3]: 2000 nM; IC50 [4]: 1400 nM; IC50 [5]: 3200 nM; IC50 [6]: 1700 nM

**Q.** For `C=C1C(=O)[C@@]23[C@H](O)C[C@@H]4[C@@](C)(CO)CCC[C@@]4(C)[C@@H]2CC[C@@H]1[C@H]3O` [EXCISANIN C], which IC50 [1] is on record?
**A.** 1000 nM

**Q.** And the IC50 [2]?
**A.** 1300 nM

**Q.** What about the IC50 [3] of the same compound?
**A.** 3000 nM

**Q.** What about the IC50 [4] of the same compound?
**A.** 2700 nM

**Q.** And the IC50 [5]?
**A.** 2100 nM

**Q.** What about the IC50 [6] of the same compound?
**A.** 1600 nM

**Q.** For `C=C1C(=O)[C@@]23[C@H](O)C[C@@H]4C(C)(C)CCC[C@@]4(C)[C@@H]2C[C@H](O)[C@@H]1[C@H]3O` [ISOSCOPARIN L], which IC50 [1] is on record?
**A.** 800 nM

**Q.** And the IC50 [2]?
**A.** 600 nM

**Q.** What about the IC50 [3] of the same compound?
**A.** 500 nM

**Q.** What about the IC50 [4] of the same compound?
**A.** 1200 nM

**Q.** What about the IC50 [5] of the same compound?
**A.** 800 nM

**Q.** What about the IC50 [6] of the same compound?
**A.** 400 nM

**Q.** `C=C1C(=O)[C@@]23[C@H](O)C[C@H]4[C@@](C)(CCC[C@]4(C)C=O)[C@@H]2C[C@H](O)[C@@H]1[C@H]3O` [MACROCALYXIN C] was tested. Which IC50 [1] did it give?
**A.** 2700 nM

**Q.** And the IC50 [2]?
**A.** 2100 nM

**Q.** And the IC50 [3]?
**A.** 3700 nM

**Q.** And the IC50 [4]?
**A.** 4000 nM

**Q.** And the IC50 [5]?
**A.** > 10000 nM

**Q.** What about the IC50 [6] of the same compound?
**A.** 3700 nM

**Q.** What does the source list for `C=C1C(=O)[C@@]23[C@H](O)C[C@@H]4C(C)(C)CCC[C@@]4(C)[C@@H]2[C@@H](O)C[C@@H]1[C@H]3O` [PHYLLOSTACHYSIN F]?
**A.** IC50 [1]: 1000 nM; IC50 [2]: 1100 nM; IC50 [3]: 3300 nM; IC50 [4]: 2100 nM; IC50 [5]: 2300 nM; IC50 [6]: 1500 nM

**Q.** `C=C1C(=O)[C@@]23[C@H](O)C[C@@H]4C(C)(C)CCC[C@@]4(C)[C@@H]2[C@@H](O)[C@H](O)[C@@H]1[C@H]3OC(C)=O` [RABDOKUNMIN A] was tested. Which IC50 [1] did it give?
**A.** 7200 nM

**Q.** What about the IC50 [2] of the same compound?
**A.** 4700 nM

**Q.** And the IC50 [3]?
**A.** 8800 nM

**Q.** What about the IC50 [4] of the same compound?
**A.** 5800 nM

**Q.** What about the IC50 [5] of the same compound?
**A.** > 10000 nM

**Q.** And the IC50 [6]?
**A.** > 10000 nM

**Q.** Which results are given for `C=C1C(=O)[C@@]23[C@H](O)C[C@@H]4C(C)(C)CCC[C@@]4(C)[C@@H]2[C@@H](O)[C@H](O)[C@@H]1[C@H]3O` [RABDOLOXIN B]?
**A.** IC50 [1]: 1900 nM; IC50 [2]: 2400 nM; IC50 [3]: 2900 nM; IC50 [4]: 3400 nM; IC50 [5]: 4400 nM; IC50 [6]: 3000 nM
